# Bioassay records from PubChem.
# IEC-6 tox: IEC-6 cytotoxicity, counter-screen for KLF5 inhibitors. inhibition, % at 5 µM. hit rate 0.78% among 290,000. luminescence viability
# Ba/F3 V617F tox: loss of viability in JAK2V617F-driven Ba/F3 cells | AID 1446 | Ba/F3 EpoR-JAK2V617F viability, ATP luminescence | inhibition, % at 5.6 µM | hit rate 1.1% among 220,000;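 active means inhibition above the campaign mean plus 3 SD over all tested compounds, cut at about 24% in these data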;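 further: cytokine-independent growth of Ba/F3 cells driven by EpoR plus mutant JAK2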
# MT stabilize HCS: microtubule stabilizers in HeLa cells; AID 2205; % tubulin-high responders, % at 10 µM; HeLa tubulin immunostaining HCS, 24 h; share of cells brighter than vehicle mean+2SD; hit rate 0.83% among 200,000;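 active means plate Z-score above 3 for both tubulin-high and condensed-nucleus cell shares, with cell loss under 80%, at 10 µM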;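 further: anti alpha tubulin signal scored within the nucleus-defined area of each cell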
# b-catenin transl: modulators of beta-catenin nuclear translocation; HeLa beta-catenin nuclear translocation, immunofluorescence imaging; nuclear translocation activity, % at 5 µM; hit rate 0.3% among 190,000; AID 1665;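 active means nuclear translocation activity above 50% at 5 µM, with a well cell count of 50 or more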;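 further: per-cell ratio of nuclear to cytoplasmic median beta-catenin stain intensity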
#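 Test system: HeLa cells, endogenous beta-catenin; Compound: single 5 µM dose plus 0.02–20 µM confirmation series; Times: compound exposure 24 h at 37°C; Signal: fluorescence imaging of beta-catenin antibody stain plus DAPI; Read-out: % activation, nuclear-to-cytoplasmic median beta-catenin signal ratio per cell.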
# APP transl inh: APP translation inhibition | SH-SY5Y APP 5'UTR-luciferase reporter, luminescence | inhibition, % at 2 µM | hit rate 0.82% among 190,000;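 active means inhibition above a set limit, derived from the sample mean plus 3 SD, cut at about 45% in these data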
# BaF3 parental: reduces parental Ba/F3 cell viability, JAK2V617F counter-screen | CellTiter-Glo ATP luminescence | inhibition, % at 5.6 µM | hit rate 1.1% among 220,000 | AID 1486;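 active means inhibition above a per-campaign cutoff, the mean inhibition of all tested compounds plus 3 SD, cut at about 27% in these data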
# IEC-6 cytotox cf: confirmation of cytotoxic compounds in rat IEC-6 intestinal epithelial cells; inhibition, % at 5 µM; AID 1907; hit rate 63% among 1,900; IEC-6 rat intestinal epithelial viability, luminescence; shares compounds with IEC-6 tox
# Hits are given with their value; 0 = inactive; - = not tested or not shown. Most compounds without a hit are left out; they make up all but 2.2% or so of the library. Unless noted, no stated cut-off is given here; in the data, active means inhibition above about 22%; inactive means the rest.
SMILES,IEC-6 tox,Ba/F3 V617F tox,MT stabilize HCS,b-catenin transl,APP transl inh,BaF3 parental,IEC-6 cytotox cf
Cc1ccc2[nH]c3c(c2c1)CCCC3NC(=O)CCl (centres undefined),56,-,-,-,-,-,60
COc1cc(OC)cc(C(=O)c2c(C)c(C#N)c3ccccn23)c1,52,-,-,-,-,-,0
CCn1c(=O)[nH]c2ccccc2c1=O,0,0,0,0,0,0,-
CCOc1cccc(CN2CCC(Oc3ccc(C(=O)NCc4ccccn4)cc3)CC2)c1,0,-,-,-,-,-,-
Cc1cc(C)c(Cn2cnc(-c3ccc([N+](=O)[O-])cc3)c2)c(C)c1,0,0,0,0,0,0,-
CCCCCCCn1ccc(=N)cc1,23.4,97.2,0,0,0,77.3,32.0
CC(=O)NC(c1ccccc1)c1cc([N+](=O)[O-])c2cccnc2c1O (centres undefined),0,0,0,0,0,0,-
COc1ccc(C(=O)COC(=O)c2ccc(N(C)C)cc2)cc1,0,0,0,0,0,0,-
CC(C)c1ccc2c(c1)[C@H]1OCC[C@H]1[C@@H](c1cccs1)N2,26,41,20,0,86,54,66
CCn1c(=O)cc(OCC(=O)NCCCN2CCCC2=O)c2ccccc21,0,-,-,-,-,-,-
COc1ccccc1-n1cnc2cc(NCc3ccco3)ccc21,80,74,32,131,94,78,56
CCOc1ccc(S(=O)(=O)n2cnc3ccccc32)cc1,0,-,-,-,-,-,-
COn1c(=O)c(-c2cccs2)[n+]([O-])c2ccccc21,0,0,0,0,0,0,-
N#CC1=C2SCC(O)(c3ccccc3)N2C(=O)CC1c1ccccc1 (centres undefined),76.7,81.6,33.7,0,92.1,79.5,60.2
Cc1cc(C)c2cc(C(=O)Nc3ccc(C)c(F)c3)[nH]c2c1,0,-,-,-,-,-,-
COc1ccc(N2CCN(c3oc(COc4ccccc4)nc3C#N)CC2)cc1,0,0,0,0,0,0,-
CC(=O)Oc1ccc(OC(C)=O)c2c1CC(C)=C(C)C2,0,0,-,0,-,0,-
CCOc1ccc(NC(=O)N(CCC(C)C)C2CCN(C(C)=O)CC2)cc1,0,0,0,0,0,0,-
COc1cc(NC(=O)c2noc(C)c2[N+](=O)[O-])c(OC)cc1Cl,64,-,-,-,-,-,0
COc1ccc([N+](=O)[O-])cc1Nc1c2ccccc2nc2ccccc12,79,-,-,-,-,-,72
O=[N+]([O-])c1cccnc1S(=O)(=O)c1ccccc1,41,-,-,-,-,-,0
CCN(CC)Cc1c(O)ccc2c(-c3ccccc3)cc(=O)oc12,0,0,0,0,0,0,-
O=C(Nc1ccccc1Cl)O/N=C/c1ccncc1,0,0,0,-,0,0,-
Cc1onc(-c2ccccc2)c1C(=O)NC(=S)Nc1sc2c(c1C#N)CCCC2,0,0,0,0,0,0,-
CC1CCCN(S(=O)(=O)c2ccc(C(=O)Nc3nnc(-c4ccco4)o3)cc2)C1 (centres undefined),25.0,-,-,-,-,-,0
SMILES,IEC-6 tox,Ba/F3 V617F tox,MT stabilize HCS,b-catenin transl,APP transl inh,BaF3 parental,IEC-6 cytotox cf
Nc1nnc(SCCCOc2ccc(F)cc2)s1,0,-,-,-,-,-,-
COc1cccc(OCc2cc(/C=N/Nc3ccc(C(=O)O)cc3)ccc2OC)c1,28,0,-,0,-,0,55
NS(=O)(=O)c1ccc(N=Nc2ccc(O)c3ncccc23)cc1,46.3,-,-,-,-,-,0
O=C(CSCc1cccc(Br)c1)N=Nc1c(O)[nH]c2ccccc12,0,0,0,0,0,0,-
COc1ccc(Cl)cc1NC(=O)C1CCN(S(C)(=O)=O)CC1,0,-,-,-,-,-,-
COc1ccccc1NC(=O)CN1CCN(CC(=O)Nc2ccc(F)cc2F)CC1,0,-,-,-,-,-,-
COc1ccccc1NC(=O)COC(=O)/C=C/c1ccc2c(c1)OCO2,0,0,0,0,0,0,-
Oc1c(C(Nc2cccc(C(F)(F)F)c2)c2cccnc2)ccc2cccnc12 (centres undefined),0,0,0,0,0,0,-
O=C(Nc1cccc(NC(=O)c2ccc([N+](=O)[O-])o2)c1)c1ccco1,99,-,-,-,-,-,35
CC(NC(=O)CN(C)Cc1nc2ccccc2c(=O)[nH]1)c1ccccc1 (centres undefined),0,0,0,-,0,0,-
CCCN1CCC(NCc2cn(C)nc2-c2ccc(Oc3ccccc3)cc2)CC1,35.9,52.5,-,0,-,67.5,43.0
COc1ccccc1CC(=O)N1CCC(n2nccc2NC(=O)C2CCOC2)CC1 (centres undefined),0,-,-,-,-,-,-
O=C(CSc1cccc[n+]1[O-])CSc1cccc[n+]1[O-],55.2,0,0,0,0,0,0
C=C(C)CNC(=O)c1ccc(OC2CCN(S(=O)(=O)N(C)C)CC2)cc1,0,0,0,0,0,0,-
COc1ccc(C(=O)/C=C/C(=O)N(Cc2ccccc2)C(C(=O)NC2CCCCC2)c2ccncc2)c(O)c1 (centres undefined),0,0,0,0,0,0,-
